These results are taken from ChEMBL document CHEMBL1143074, “Symplocamide A, a potent cytotoxin and chymotrypsin inhibitor from the marine Cyanobacterium Symploca sp” (J Nat Prod, 2008).

Test [1] in a line: Inhibition of trypsin at 10 uM.
Test [2] is described as follows: Inhibition of chymotrypsin. In outline:
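Spectrophotometric assay: 0.0025 mg/mL chymotrypsin (0.0086 U) with 0.53 mM BTEE in 38 mM Tris-HCl pH 7.8, 53 mM CaCl2, 0.5 mM HCl and 32% MeOH at 25 °C. Inhibitor (from MeOH dilutions, final 6.25 × 10-5 to 7.5 × 10^-9 M) was equilibrated with substrate before enzyme addition. Absorbance at 256 nm was followed for 5 min, and the 0.5–1.5 min interval was analyzed.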

pIC50: −log10 of the molar value. Active and inactive are the calls of the source. No cut-off for these calls is given here.

`CC[C@H](C)[C@@H]1NC(=O)[C@H](Cc2ccc(O)cc2)N(C)C(=O)[C@H]([C@@H](C)CC)N2C(=O)C(CCC2O)NC(=O)[C@H](CC(C)C)NC(=O)[C@@H]2C(OC1=O)C(C)CN2C(=O)[C@H](CCC(N)=O)NC(C)=O` (stereo in doubt; form 1): the result in test [1] was inactive.
One may read the pIC50 as −log10 of the IC50, conventionally taken in molar units. Turning to `CC[C@H](C)[C@@H]1NC(=O)[C@H](Cc2ccc(O)cc2)N(C)C(=O)[C@H]([C@@H](C)CC)N2C(=O)C(CCC2O)NC(=O)[C@H](CC(C)C)NC(=O)[C@@H]2C(OC1=O)C(C)CN2C(=O)[C@H](CCC(N)=O)NC(C)=O` (stereo in doubt; form 1) [NOSTOPEPTIN B], the pIC50 in test [2] is 5.76.
In turn, `CC(=O)N[C@@H](CCC(N)=O)C(=O)N[C@@H]1C(=O)N[C@@H](CC(C)C)C(=O)N[C@H]2CC[C@@H](O)N(C2=O)[C@@H](Cc2ccccc2)C(=O)N(C)[C@@H](Cc2ccc(O)c(Cl)c2)C(=O)N[C@@H](C(C)C)C(=O)O[C@H]1C` [CYANOPEPTOLIN 954] had a pIC50 in test [2] of 7.40. In test [1], the outcome was inactive.
For `CCCCCC(=O)N[C@@H](CC(=O)O)C(=O)N[C@@H]1C(=O)N[C@@H](Cc2ccc(O)cc2)C(=O)N[C@H]2CC[C@@H](O)N(C2=O)[C@@H](CC(C)C)C(=O)N(C)[C@@H](Cc2ccccc2)C(=O)N[C@@H](C(C)C)C(=O)O[C@@H]1C` [CYANOPEPTOLIN 963A], in that order: 6.05 and “inactive”.
For `CC(C)C[C@@H]1NC(=O)[C@@H](NC(=O)[C@@H](NC(=O)[C@H](C)NC(=O)[C@H](CCCc2ccc(O)cc2)NC(=O)[C@H](O)CO)C(C)C)[C@@H](C)OC(=O)[C@H](C(C)C)NC(=O)[C@H](Cc2ccc(O)c(Br)c2)N(C)C(=O)[C@H]([C@@H](C)O)N2C(=O)[C@H](CC[C@H]2O)NC1=O` [LARGAMIDE D], in that order: 5.00 and “inactive”.
For `CC(C)C[C@@H]1NC(=O)[C@@H](NC(=O)[C@@H](NC(=O)[C@@H](C)NC(=O)[C@H](CCCc2ccc(O)cc2)NC(=O)[C@H](O)CO)C(C)C)[C@@H](C)OC(=O)[C@H](C(C)C)NC(=O)[C@H](Cc2ccc(O)c(Cl)c2)N(C)C(=O)[C@H]([C@@H](C)O)N2C(=O)[C@H](CC[C@H]2O)NC1=O` [LARGAMIDE E] the same measures were 5.00 and “inactive”.
Turning to `CC(C)[C@H](NC(=O)[C@@H](C)NC(=O)[C@H](CCCc1ccc(O)cc1)NC(=O)[C@H](O)CO)C(=O)N[C@@H]1C(=O)N[C@@H](Cc2ccc(O)cc2)C(=O)N[C@H]2CC[C@@H](O)N(C2=O)[C@@H]([C@@H](C)O)C(=O)N(C)[C@@H](Cc2ccc(O)c(Br)c2)C(=O)N[C@@H](C(C)C)C(=O)O[C@@H]1C` [LARGAMIDE F], the pIC50 in test [2] was 5.40. Besides, the outcome in test [1] was inactive.
For the compound `C/C=C1\NC(=O)[C@@H](NC(=O)[C@H](CCc2ccc(O)cc2)NC(=O)[C@H](C)NC(=O)[C@H](O)COS(=O)(=O)O)[C@@H](C)OC(=O)[C@H](C(C)C)NC(=O)[C@H](Cc2ccc(O)cc2)N(C)C(=O)[C@H](Cc2ccccc2)N2C(=O)[C@H](CC[C@H]2O)NC1=O` [LYNGBYASTATIN 4], the outcome in test [1] was inactive.
For `CC[C@H](C)[C@@H]1NC(=O)[C@H](Cc2ccccc2)N(C)C(=O)[C@H](C(C)C)N2C(=O)[C@H](CC[C@H]2O)NC(=O)[C@H](CC2C=CC(O)CC2)NC(=O)[C@@H](NC(=O)[C@@H](N)CCC(=O)O)[C@@H](C)OC1=O` (some centres not stated) [MICROPEPTIN 88A], the pIC50 in test [2] is 6.40. The outcome in test [1] was inactive.
In the case of `CCCC(=O)N[C@@H](Cc1ccccc1)C(=O)N[C@@H](CCC(=O)O)C(=O)N[C@@H]1C(=O)N[C@@H](Cc2ccc(O)cc2)C(=O)N[C@H]2CC[C@@H](O)N(C2=O)[C@@H](C(C)C)C(=O)N(C)[C@@H](Cc2ccccc2)C(=O)N[C@@H]([C@@H](C)CC)C(=O)O[C@@H]1C` [MICROPEPTIN 88C], in test [2], the pIC50 is 5.35. Further, the result in test [1] was inactive.
The compound `CCCC(=O)N[C@@H](Cc1ccccc1)C(=O)N[C@@H](CCC(=O)O)C(=O)N[C@@H]1C(=O)N[C@@H](CC2C=CC(O)CC2)C(=O)N[C@H]2CC[C@@H](O)N(C2=O)[C@@H](C(C)C)C(=O)N(C)[C@@H](Cc2ccccc2)C(=O)N[C@@H]([C@@H](C)CC)C(=O)O[C@@H]1C` (some centres not stated) [MICROPEPTIN 88D] gave a pIC50 in test [2] of 5.05. Further, the result in test [1] was inactive.
The compound `CCCC(=O)N[C@@H](Cc1ccccc1)C(=O)N[C@@H](CCC(=O)O)C(=O)N[C@@H]1C(=O)N[C@@H](CC(C)C)C(=O)N[C@H]2CC[C@@H](O)N(C2=O)[C@@H](C(C)C)C(=O)N(C)[C@@H](Cc2ccccc2)C(=O)N[C@@H]([C@@H](C)CC)C(=O)O[C@@H]1C` [MICROPEPTIN 88E] gave a pIC50 in test [2] of 5.31. Further, in test [1], the outcome was inactive.
`CCCC(=O)N[C@@H](Cc1ccccc1)C(=O)N[C@@H](CCC(=O)OC)C(=O)N[C@@H]1C(=O)N[C@@H](Cc2ccc(O)cc2)C(=O)N[C@H]2CC[C@@H](O)N(C2=O)[C@@H](C(C)C)C(=O)N(C)[C@@H](Cc2ccccc2)C(=O)N[C@@H]([C@@H](C)CC)C(=O)O[C@@H]1C` [MICROPEPTIN 88F] gave a pIC50 in test [2] of 5.52. The outcome in test [1] was inactive.
For `CC[C@H](C)[C@@H]1NC(=O)[C@H](Cc2ccccc2)N(C)C(=O)[C@H](C(C)C)N2C(=O)[C@H](CC[C@H]2O)NC(=O)[C@H](Cc2ccc(O)cc2)NC(=O)[C@@H](NC(=O)[C@H](CCC(=O)O)NC(=O)[C@H](Cc2ccc(O)cc2)NC(C)=O)[C@@H](C)OC1=O` [MICROPEPTIN 88Y] the same measures were 5.89 and “inactive”.
On to `CCCCCC(=O)NCC(=O)N[C@H](C(=O)N[C@@H]1C(=O)N[C@@H](CCC(N)=O)C(=O)N[C@H]2CC[C@@H](O)N(C2=O)[C@@H](Cc2ccccc2)C(=O)N(C)[C@@H](Cc2c[nH]c3ccccc23)C(=O)N[C@@H](C(C)C)C(=O)O[C@@H]1C)[C@@H](C)O` [MICROPEPTIN 103], for which the pIC50 in test [2] was 6.02. Further, the outcome in test [1] was inactive.
For `CCCCCC(=O)N[C@@H](CC(=O)O)C(=O)N[C@@H]1C(=O)N[C@@H](Cc2ccc(O)cc2)C(=O)N[C@H]2CC[C@@H](O)N(C2=O)[C@@H]([C@@H](C)CC)C(=O)N(C)[C@@H](Cc2ccc(O)cc2)C(=O)N[C@@H](C(C)C)C(=O)O[C@@H]1C` [MICROPEPTIN SD979] the same measures were 5.62 and “inactive”.
For `CCCCCC(=O)N[C@@H](CC(=O)O)C(=O)N[C@@H]1C(=O)N[C@@H](Cc2ccc(O)cc2)C(=O)N[C@H]2CC[C@@H](O)N(C2=O)[C@@H]([C@@H](C)CC)C(=O)N(C)[C@@H](Cc2c[nH]c3ccccc23)C(=O)N[C@@H](C(C)C)C(=O)O[C@@H]1C` [MICROPEPTIN SD1002], in that order: 5.50 and “inactive”.
For `CC[C@H](C)[C@@H]1NC(=O)[C@H](Cc2ccc(O)cc2)N(C)C(=O)[C@H](CC(C)C)N2C(=O)[C@H](CC[C@H]2O)NC(=O)[C@H](CCC(N)=O)NC(=O)[C@@H](NC(=O)[C@@H](O)Cc2ccc(O)cc2)[C@@H](C)OC1=O` [MICROPEPTIN SF909], the pIC50 in test [2] was 5.36. In addition, the outcome in test [1] was inactive.
In the case of `CCCCCC(=O)N[C@@H](CCC(N)=O)C(=O)N[C@@H]1C(=O)N[C@@H](Cc2ccc(O)cc2)C(=O)N[C@H]2CC[C@@H](O)N(C2=O)[C@@H](Cc2ccccc2)C(=O)N(C)[C@@H](Cc2ccc(O)cc2)C(=O)N[C@@H](C(C)C)C(=O)O[C@@H]1C` [MICROPEPTIN T1], in test [2], the negative-log IC50 (pIC50) is 5.55. The outcome in test [1] was inactive.
In test [2], `CC[C@H](C)[C@@H]1NC(=O)[C@H](Cc2ccc(O)cc2)N(C)C(=O)[C@H](Cc2ccccc2)N2C(=O)[C@H](CC[C@H]2O)NC(=O)[C@H](Cc2ccccc2)NC(=O)[C@@H](NC(=O)[C@@H](O)COP(=O)(O)O)[C@@H](C)OC1=O` [MICROPEPTIN T 20] gave a pIC50 of 8.60.
In turn, `CCCC(=O)N[C@@H](CCC(N)=O)C(=O)N1CC(C)C2OC(=O)[C@H]([C@@H](C)CC)NC(=O)[C@H](Cc3ccc(O)cc3)N(C)C(=O)[C@H]([C@@H](C)CC)N3C(=O)C(CCC3O)NC(=O)[C@H](CC(C)C)NC(=O)[C@H]21` (some centres not stated) [NOSTOPEPTIN A] showed a negative logarithm of the IC50 (pIC50) in test [2] of 5.83. Further, the result in test [1] was inactive.
`CC[C@@H](C)[C@@H]1NC(=O)[C@H](Cc2ccc(OC)cc2)N(C)C(=O)[C@H]([C@@H](C)CC)N2C(=O)[C@H](CC[C@H]2O)NC(=O)[C@H](CCc2ccc(OC)cc2)NC(=O)[C@@H](NC(=O)[C@H](CCc2ccc(O)cc2)NC(=O)[C@@H](COS(=O)(=O)O)OC)[C@@H](C)OC1=O` [OSCILLAPEPTIN B] had a pIC50 in test [2] of 5.75.
Still for that read-out and setting: then `CC[C@@H](C)[C@@H]1NC(=O)[C@H](Cc2ccccc2)N(C)C(=O)[C@H]([C@@H](C)CC)N2C(=O)[C@H](CC[C@H]2OC)NC(=O)[C@H](CC2C=CC(O)C=C2)NC(=O)[C@@H](NC(=O)[C@@H](CCc2ccc(O)cc2)NC(=O)[C@@H](CO)OC)[C@@H](C)OC1=O` (some centres not stated) [OSCILLAPEPTIN C], with 5.55; and `CC[C@H](C)[C@@H]1NC(=O)[C@H](Cc2ccccc2)N(C)C(=O)[C@H]([C@@H](C)CC)N2C(=O)[C@H](CC[C@H]2O)NC(=O)[C@H](C[C@H]2C=C[C@H](O)CC2)NC(=O)[C@@H](NC(=O)[C@H](CCc2ccc(O)cc2)NC(=O)[C@@H](COS(=O)(=O)O)OC)[C@@H](C)OC1=O` [OSCILLAPEPTIN D], with 5.71.
In turn, `CC[C@@H](C)[C@@H]1NC(=O)[C@H](Cc2ccccc2)N(C)C(=O)[C@H]([C@@H](C)CC)N2C(=O)[C@H](CC[C@H]2O)NC(=O)[C@H](CCc2ccc(O)cc2)NC(=O)[C@@H](NC(=O)[C@@H](CCc2ccc(O)cc2)NC(=O)[C@@H](COS(=O)(=O)O)OC)[C@@H](C)OC1=O` [OSCILLAPEPTIN E] gave a pIC50 in test [2] of 5.58. The pIC50 values of the last two compounds are within 0.2 log units of each other.
